Screening results from PubChem BioAssay.
GPR7 antagonist – blocks human GPR7 receptor signaling; P48145; GPR7-expressing cells, fluorescence antagonist assay; inhibition, % at 4.4 µM; 290,000 compounds, 1.1% hits; in the data active means inhibition above about 16%, passing the limit was not always enough;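 further: cells stimulated with the agonist NPW; 0% = agonist with vehicle and 100% = vehicle without agonist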
OX1R antag-1 – OX1R (human) antagonism; O43613; OX1R-expressing cells, FRET antagonist read-out; inhibition, % at 6.6 µM; 330,000 compounds, 1.8% hits; AID 485270; in the data active means inhibition mostly above about 38%, no sharp cut-off; inactive means mostly below about 40%;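 further: 0% = agonist challenge alone and 100% = reference antagonist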
OX1R antag-2 – antagonists of human orexin 1 receptor | O43613 | CHO/OX1R cells, Fluo-8 calcium fluorescence, orexin A | inhibition, % at 5 µM | 330,000 compounds, 0.43% hits;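 active means inhibition above its plate's threshold, mean inhibition of all tested compounds on the plate plus 3 SD, cut at about 37% in these data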;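 further: 0% = orexin A challenge wells and 100% = SB-334867-A antagonist wells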
TRPN1 ag – agonists of zebrafish TRPN1 channel; HEK293 zebrafish TRPN1-YFP, Fluo-8 calcium fluorescence; 100% = response to 87 µM carbachol; activation, % at 3 µM; 220,000 compounds, 0.18% hits; AID 1424;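 active means activation above its plate's cutoff, the mean activation of test wells on that plate plus 3 SD, cut at about 19% in these data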;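 further: 0% = DMSO alone and 100% = 87 µM carbachol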
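Assay system: Zebrafish TRPN1-YFP in HEK293 cells | Incubation: Dye loading 1 h at 37 °C, then 30 min room temperature | Measured by: Kinetic Fluo-8 fluorescence, ex 470-495, em 515-575 nm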
TRPML3 agonist – activates the human TRPML3 channel | HEK293 TRPML3-YFP, Fluo-8 calcium fluorescence; 100% = the carbachol control signal | activation, % at 3 µM | 220,000 compounds, 0.29% hits | AID 1448;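 active means activation above its plate's cutoff, the mean activation of the plate's test wells plus 3 SD, cut at about 12% in these data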;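 further: 0% = DMSO only wells and 100% = carbachol wells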
Target sequence (Q8TDD5 whole entry, looked up): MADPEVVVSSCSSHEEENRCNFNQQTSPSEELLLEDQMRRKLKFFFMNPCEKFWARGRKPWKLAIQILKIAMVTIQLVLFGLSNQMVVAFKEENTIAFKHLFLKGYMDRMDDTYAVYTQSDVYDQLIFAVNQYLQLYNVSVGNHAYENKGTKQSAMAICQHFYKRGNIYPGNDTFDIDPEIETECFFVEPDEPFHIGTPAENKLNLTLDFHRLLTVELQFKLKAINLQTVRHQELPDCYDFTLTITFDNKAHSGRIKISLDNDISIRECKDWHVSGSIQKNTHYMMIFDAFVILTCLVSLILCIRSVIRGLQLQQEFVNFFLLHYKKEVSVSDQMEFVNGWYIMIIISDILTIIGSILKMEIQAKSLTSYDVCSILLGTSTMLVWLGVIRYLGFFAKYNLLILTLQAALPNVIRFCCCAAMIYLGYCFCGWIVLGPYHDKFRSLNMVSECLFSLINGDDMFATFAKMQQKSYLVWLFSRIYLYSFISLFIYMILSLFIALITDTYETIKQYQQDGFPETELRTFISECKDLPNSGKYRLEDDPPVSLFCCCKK
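Test system: HEK293 cells stably carrying human TRPML3-YFP; Doses: single dose, 3 µM final nominal compound, 0.3% DMSO final; Schedule: dye loading 1 h 37 °C then 30 min ambient, 125 s read; Technique: Fluo-8 calcium fluorescence; Benchmarks: high control carbachol 87 µM, low control DMSO.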
CHO parental Ca – counter-screen: ATP calcium response change in parental CHO cells | 330,000 compounds, 0.63% hits | inhibition, % at 5.6 µM | parental CHO-K1, ATP-induced calcium, Fluo-8 fluorescence;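 active means inhibition above that plate's mean sample inhibition plus 3 SD, cut at about 26% in these data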;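 further: 0% = ATP-challenged DMSO wells and 100% = DMSO wells without ATP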
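Assay system – parental CHO cells · Reagent – ATP stimulus · Detection – intracellular calcium via Fluo-8 no-wash fluorescent dye · Evaluation – percent inhibition of ATP-evoked calcium rise, normalized to controls · Controls – ATP wells versus no-ATP DMSO wells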
TRPN1 counter – activates zebrafish TRPN1, counter-screen for TRPML3 agonists. shares compounds with TRPML3 agonist. HEK293 zebrafish TRPN1-YFP, Fluo-8 calcium fluorescence; scaled: carbachol wells 100%, DMSO wells 0%. activation, % at 3 µM. 310 compounds, 10% hits. AID 1525;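 active means mean activation over replicates above a set limit taken from the earlier TRPN1 channel primary screen, cut at about 19% in these data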;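 further: 100% = carbachol and 0% = 0.3% DMSO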
TRPML3 ag conf – human TRPML3 agonism, confirmation; shares compounds with TRPML3 agonist; HEK293 TRPML3-YFP, Fluo-8 calcium fluorescence; 100% set by carbachol, 0% by DMSO; activation, % at 3 µM; 310 compounds, 80% hits;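 active means activation above a set limit derived from the earlier primary screen, cut at about 12% in these data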
GPR7 antag conf – human GPR7 antagonism, confirmation assay | shares compounds with GPR7 antagonist | GPR7-expressing cells, calcium fluorescence antagonist mode | inhibition, % at 4.4 µM | 2,400 compounds, 52% hits | AID 1952; in the data active means inhibition above about 24%;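 further: stimulated with the GPR7 agonist NPW; 0% = agonist plus vehicle and 100% = vehicle alone without agonist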
MCHR1 antag – MCHR1 (human) antagonism in GPR7 counter-screen; shares compounds with GPR7 antagonist; MCHR1-expressing cells, fluorescence antagonist assay; inhibition, % at 4.4 µM; 2,400 compounds, 62% hits; AID 2148; in the data active means inhibition above about 22%;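 further: 0% = vehicle with agonist and 100% = vehicle without agonist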
* = called active by the depositor; . = no result shown. Most compounds without a hit are left out; they make up all but 3.2% or so of the library.

SMILES | GPR7 antagonist | OX1R antag-1 | OX1R antag-2 | TRPN1 ag | TRPML3 agonist | CHO parental Ca | others
CCOc1ccc(N=Cc2c(O)n(-c3ccc(C)c(C)c3)c(=O)[nH]c2=O)cc1 | 2.1 | 10.6 | -22.9 | -0.8 | 0.7 | -15.7
CC(=O)OCC[N+](C)(C)C | 7.5 | -0.9 | 0.3 | 75.2* | 99.8* | 3.2
Clc1ccc2[nH]c3c(c2c1)CCNC3 | 15.9 | 9.7 | -2.2 | . | . | 2.1
CCOC(=O)C(NC(=O)CC)(Nc1ccc(C(O)(C(=O)OCC)C(F)(F)F)cc1C)C(F)(F)F (centres undefined) | -10.5 | 31.2 | -3.0 | -1.3 | 0.5 | -11.1
COc1ccc(N2C(=O)/C(=C/C=C/c3ccccc3[N+](=O)[O-])C(=O)NC2=S)cc1 | 0.6 | . | . | 0.0 | -0.7 | .
C=CCn1c(O)c(N=Nc2c(C)n(C)n(-c3ccccc3)c2=O)c(=O)[nH]c1=S | 12.4 | 58.4 | -8.0 | -1.3 | 0.2 | -6.3
CN(C(=O)COC(=O)c1cn(C)c2ccccc12)C1CCCCC1 | . | 38.1* | 22.3 | . | . | -11.9
CCC(=NCCOc1ccc(Cl)cc1)c1c(O)n(C)c(=O)n(C)c1=O | -2.5 | 19.4 | 53.6* | 7.6 | 2.7 | 50.1*
Cc1c(N=Nc2c(O)[nH]c(=S)[nH]c2=O)c(=O)n(-c2ccccc2)n1C | -2.8 | 76.6* | 1.8 | 0.8 | 0.6 | -9.2
COC(=O)c1ccc(N2CCN(C)CC2)c([N+](=O)[O-])c1 | -3.3 | 44.5* | -22.2 | 0.5 | 0.2 | -16.6
NCCc1c[nH]c2ccccc12 | -5.4 | 17.6 | 4.2 | 0.0 | 0.6 | -12.3
O=C(Nc1ccc(Cl)cc1)Nc1nccs1 | 30.0* | 43.6 | -6.8 | 2.4 | -0.1 | -6.8 | GPR7 antag conf=27.9*;MCHR1 antag=42.4*
CCOC(=O)C(O)(c1ccc(NC(=S)NC(=O)c2ccc(Cl)cc2Cl)cc1)C(F)(F)F (centres undefined) | 59.7* | 18.8 | 71.0* | 16.3 | 6.8 | 57.1* | GPR7 antag conf=85.6*;MCHR1 antag=93.3*
O=C(Nc1ccc(F)cc1F)c1cccnc1Oc1cccc(C(F)(F)F)c1 | -18.8 | 8.3 | -20.0 | -0.3 | 0.3 | -6.8
N#CC(C#N)=NNc1ccc(-n2ccc(C(F)(F)F)n2)cc1 | 25.6* | 61.3* | 52.8* | 27.4* | 23.3* | 50.2*
Cc1[nH]c2ccc(OC(F)(F)F)cc2c1CCNCc1ccc(Cl)cc1 | 36.1 | . | . | . | . | .
CC(C(=O)c1c[nH]c2ccccc12)N1CCc2ccccc2C1 (centres undefined) | 22.0* | 16.2 | -21.5 | 1.7 | -0.3 | -13.8 | GPR7 antag conf=13.7;MCHR1 antag=16.8
COc1cc(/C=C/C(=O)c2c(O)n(CCc3ccccc3)c(=O)[nH]c2=O)ccc1O | 11.0 | 21.2 | 1.7 | 0.8 | 1.2 | -7.1
Cc1nc2cc(F)ccc2n1C1CCN(Cc2nnnn2CCc2ccccc2)CC1 | -6.2 | 8.4 | -18.5 | 3.7 | 3.4 | -4.3
CCOc1ccc(-c2cc(C)[n+](CCc3ccc(OC)c(OC)c3)c(-c3ccc(OCC)cc3)c2)cc1 | 54.2* | . | . | . | . | . | GPR7 antag conf=65.9*;MCHR1 antag=61.4*
CCOC(=O)c1c(N)n(Cc2ccco2)c2nc3ccccc3nc12 | -8.5 | 19.4 | -8.2 | 4.3 | 15.4* | -9.3 | TRPN1 counter=3.8;TRPML3 ag conf=2.5
Cc1nc2cc(C(F)(F)F)ccc2n1C1CCN(Cc2nnnn2CCc2ccccc2)CC1 | 20.2* | 4.1 | -19.3 | 4.4 | 2.9 | -5.4
Cc1ccc2c(c1N)C(=O)c1ccccc1C2=O | . | 40.4* | 19.0 | . | . | 4.4
C[N+](C)(C)CCOC(=O)CBr | . | 11.0 | -8.7 | . | . | 4.1
CCN(CC)S(=O)(=O)c1ccc(NN=C(C#N)C#N)cc1 | -3.2 | 58.5 | 5.8 | 1.5 | 1.3 | -9.2
SMILES | GPR7 antagonist | OX1R antag-1 | OX1R antag-2 | TRPN1 ag | TRPML3 agonist | CHO parental Ca | others
CC/C(=N\NC(=O)c1ccccc1Cl)c1c(O)n(C2CCCCC2)c(=O)[nH]c1=O | 35.5* | 23.2 | -3.7 | . | . | -6.7 | GPR7 antag conf=-0.3;MCHR1 antag=6.4
CCCCOc1ccc(CCN)cc1Cl | 28.9* | -1.6 | -5.1 | -2.4 | 0.7 | -12.4 | GPR7 antag conf=25.6*;MCHR1 antag=30.5*
CCS(=O)(=O)NC(C)c1nnc2n1-c1ccc(Br)cc1C(c1ccccc1Cl)=NC2 (centres undefined) | . | 6.4 | -26.2 | . | . | -9.6
CCOc1ccc(-n2c(O)c(N=Nc3c(C)n(C)n(-c4ccccc4)c3=O)c(=O)[nH]c2=O)cc1 | -5.0 | 38.8* | -1.9 | 2.9 | 0.2 | 5.5
COC(=O)C(O)(c1ccc(NC(=S)NC(=O)c2ccc(Cl)cc2Cl)cc1)C(F)(F)F (centres undefined) | 32.8* | 25.6 | 21.0 | 7.4 | 3.8 | 20.2 | GPR7 antag conf=56.2*;MCHR1 antag=60.5*
COC(=O)C1=C(c2ccc(F)cc2OCc2ccccc2)C[C@@H]2CC[C@H]1N2C(=O)NCc1cccc(C(F)(F)F)c1 | . | 22.3 | 24.7 | . | . | -16.9
Oc1cc(Cl)ccc1Oc1ccc(Cl)cc1Cl | . | 45.0* | 25.3 | . | . | 67.1*
COC(=O)C1=C(c2ccc(-c3ccccc3)c(F)c2)C[C@@H]2CC[C@H]1N2C(=O)NC1CCCCC1 | . | 6.2 | -10.9 | . | . | -19.8
CC(C)c1ccc(NC(=O)CCNC(=O)N2C[C@H]3C[C@@H](C2)c2cccc(=O)n2C3)cc1 | 9.1 | 7.9 | -18.8 | . | . | -9.8
COc1cc(C)c(CNCCc2c[nH]c3ccccc23)cc1C | 38.4* | -9.6 | -13.8 | . | . | -9.9 | GPR7 antag conf=21.9;MCHR1 antag=55.5*
CN1C(=O)C(=Cc2c(OCc3cnc(Cl)s3)ccc3ccccc23)C(=O)N(C)C1=O | 10.2 | 38.0 | -22.0 | -1.0 | 1.2 | -7.9
CCC(=NCCc1c[nH]c2ccccc12)c1c(O)n(-c2ccc(C)cc2)c(=O)[nH]c1=O | -7.6 | 7.0 | -21.6 | 0.8 | 0.4 | -9.2
CN1CC=C(c2c[nH]c3ccccc23)CC1 | -10.4 | 8.0 | -6.4 | 1.7 | 0.1 | 10.5
CCc1ccccc1NC(=O)CNC1CCCCC1 | 25.3* | 24.9 | -15.0 | -1.7 | -0.5 | -19.5 | GPR7 antag conf=-0.3;MCHR1 antag=6.6
O=C1NC(=O)N(c2ccc3c(c2)OCO3)C(=O)/C1=C\c1ccc(-c2ccccc2C(=O)O)o1 | -19.2 | 32.0 | -13.6 | 3.4 | 2.1 | -4.2
CCn1cc(C=C2C(=O)N(C)C(=O)N(C)C2=O)c2ccccc21 | 31.6* | 6.8 | -16.0 | . | . | -10.2 | GPR7 antag conf=-8.1;MCHR1 antag=8.7
CCN(CC)c1ccc(/C=C/[N+](=O)[O-])cc1 | 22.1* | 48.4 | 52.6* | 46.7* | 36.2* | 50.7* | GPR7 antag conf=55.1*;MCHR1 antag=84.5*
